Measurements from ChEMBL document CHEMBL1123981, “Arylpiperazine derivatives as high-affinity 5-HT1A serotonin ligands” (J Med Chem, 1988).

Key:
Assay type in all cases: tissue-based
[1] = molecular target: T1, 5-hydroxytryptamine receptor 1A (Rattus norvegicus, UniProt P19327); test: Evaluated for binding affinity towards 5-hydroxytryptamine 1A receptor in rat brain
T1 sequence (P19327 whole entry): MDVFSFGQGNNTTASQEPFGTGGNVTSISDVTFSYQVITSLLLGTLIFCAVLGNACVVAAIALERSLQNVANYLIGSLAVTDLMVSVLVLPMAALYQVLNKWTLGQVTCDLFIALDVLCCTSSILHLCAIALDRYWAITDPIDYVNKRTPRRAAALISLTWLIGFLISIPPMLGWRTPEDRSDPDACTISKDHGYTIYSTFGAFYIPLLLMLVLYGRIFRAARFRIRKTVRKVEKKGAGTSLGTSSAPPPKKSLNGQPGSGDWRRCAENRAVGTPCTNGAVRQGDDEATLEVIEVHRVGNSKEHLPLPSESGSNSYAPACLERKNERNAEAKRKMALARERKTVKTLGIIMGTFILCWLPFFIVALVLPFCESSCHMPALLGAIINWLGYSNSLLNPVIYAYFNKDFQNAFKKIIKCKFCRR

[2] = molecular target: T2, 5-hydroxytryptamine receptor 1A (Rattus norvegicus) (UniProt P19327); test: Hill coefficient in rat brain 5-hydroxytryptamine 1A assay
T2 sequence (whole entry): T1 sequence (P19327 whole entry)

[3] = molecular target: T1, 5-hydroxytryptamine receptor 1A; test: Binding affinity towards 5-hydroxytryptamine 1A receptor in rat brain
Outline: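 Rat hippocampal membranes (male Sprague-Dawley, ca. 220 g), homogenized in 50 mM Tris-HCl/0.5 mM EDTA/10 mM MgSO4, washed, preincubated 15 min at 37 °C; 0.1 nM [3H]8-OH-DPAT with 4 mg wet tissue in Tris pH 7.7 with pargyline, ascorbate; eleven competitor concentrations; 37 °C 20 min; nonspecific with 1 μM 8-OH-DPAT; filtration, scintillation counting; Ki by Cheng–Prusoff.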

| Structure (SMILES) | Ki [1] [nM] | Hill coefficient [2] | Ki [3] [nM] |
| --- | --- | --- | --- |
| c1ccc2c(N3CCNCC3)cccc2c1 | 11 | 0.85 | – |
| c1cnc(N2CCNCC2)nc1 [2-PIPERAZIN-1-YL-PYRIMIDINE] | 1410 | 0.95 | – |
| COc1ccccc1N1CCNCC1 | 68 | 0.88 | – |
| O=C1c2ccccc2C(=O)N1CCCCN1CCN(c2ncccn2)CC1 | 36 | 1.03 | – |
| O=C1c2ccccc2C(=O)N1CCCN1CCN(c2ccccc2)CC1 | 200 | 0.99 | – |
| O=C(NCCCCN1CCN(c2ncccn2)CC1)c1ccccc1 | 60 | 0.79 | – |
| CC(=O)NCCCCN1CCN(c2ccccc2)CC1 | 250 | 0.99 | – |
| NCCCCN1CCN(c2ccccc2)CC1 | > 6000 | – | – |
| O=C1c2ccccc2C(=O)N1CCCCN1CCN(c2cccc3ccccc23)CC1 | 1 | 1.16 | – |
| COc1ccccc1N1CCN(CCCCNC(=O)c2ccccc2)CC1 | 2 | 0.88 | – |
| Clc1cccc(N2CCNCC2)c1 [CHLOROPHENYLPIPERAZINE] | 130 | 0.91 | – |
| FC(F)(F)c1cccc(N2CCNCC2)c1 | 175 | 0.97 | – |
| c1ccc2cc(N3CCNCC3)ccc2c1 | 2900 | 1.02 | – |
| c1ccc(C2CCNCC2)cc1 | 1520 | 0.97 | – |
| O=C(NCCCCN1CCN(c2ccccc2)CC1)c1ccccc1 | – | 0.82 | 11 |
| COc1ccc(Cl)cc1N1CCNCC1 | 870 | 0.97 | – |
| O=C1c2ccccc2C(=O)N1CCCCCN1CCN(c2ccccc2)CC1 | 8.5 | 0.91 | – |
| CC1(C)CC(=O)N(CCCCN2CCN(c3ncccn3)CC2)C(=O)C1 | – | 1 | – |
| O=C1c2ccccc2C(=O)N1CCCCN1CCN(c2ccccc2)CC1 | 10 | 0.99 | – |
| c1ccc(N2CCNCC2)cc1 [PHENYLPIPERAZINE] | 380 | 0.95 | – |
| O=C1c2ccccc2C(=O)N1CCN1CCN(c2ccccc2)CC1 | > 10000 | – | – |
